Experimental data published in ChEMBL document CHEMBL1156077, “Piperazinyl-glutamate-pyrimidines as potent P2Y12 antagonists for inhibition of platelet aggregation” (Bioorg Med Chem Lett, 2009).

Key:
P2Y purinoceptor 12 [1] = target: T1, P2Y purinoceptor 12 (Homo sapiens, UniProt Q9H244); assay: Binding affinity at human recombinant P2Y12 receptor expressed in CHO cells by radioligand binding assay; assay type: cell-based
Outline: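 Washed membranes from CHO cells transfected with synthetic human P2Y12 gene. Compounds as 7-point threefold dilutions, triplicate, 1 h at room temperature. Nonspecific binding defined with 300 nM 2-MeSADP. Filtered, washed with ice-cold Tris pH 7.4. Single-site fit; IC50 converted to Ki by Cheng–Prusoff, geometric mean of n≥2.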

P2Y purinoceptor 12 [2] = target: T1, P2Y purinoceptor 12; assay: Ratio of compound IC50 to thienopyrimidine IC50 for P2Y12 receptor in human platelet rich plasma assessed as inhibition of ADP-induced platelet aggregation by light transmission aggregometry
Outline: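 Human platelet-rich plasma was pre-incubated 5 min at 37 °C with compound across seven concentrations (10 down to 0.156). Aggregation was started with ADP (20, final) and followed by light transmission at 626 nm for 15 min at 37 °C. Duplicate concentration-response data were read at the 15-min end-point. IC50 was divided by the IC50 of the thienopyrimidine reference run on the same plate.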

P2Y purinoceptor 12 [3] = target: T1, P2Y purinoceptor 12; assay: Ratio of compound IC50 to AZD-6140 IC50 for P2Y12 receptor in human platelet rich plasma assessed as inhibition of ADP-induced platelet aggregation by light transmission aggregometry
Outline: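 Human platelet-rich plasma was pre-incubated 5 min at 37 °C with compound across seven concentrations (10 down to 0.156). Aggregation was started with ADP (20, final) and followed by light transmission at 626 nm for 15 min at 37 °C. Duplicate concentration-response data were read at the 15-min end-point. IC50 was divided by the IC50 of AZD-6140 run on the same plate.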

Liver microsomes [4] = assay: Metabolic stability in rat liver microsomes assessed as compound remaining; assay type: ADME, Microsome
Outline: (§1)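 Compounds incubated 30 min with human or rat liver microsomes; percent of parent compound remaining measured.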

Liver microsomes [5] = assay: Metabolic stability in human liver microsomes assessed as compound remaining; assay type: ADME, Microsome; outline: as §1
CYP1A2 = target: T2, CYP1A2 (Homo sapiens, UniProt P05177); assay: Inhibition of CYP1A2 at 3 uM after 30 mins; assay type: ADME
T2 sequence (P05177 whole entry): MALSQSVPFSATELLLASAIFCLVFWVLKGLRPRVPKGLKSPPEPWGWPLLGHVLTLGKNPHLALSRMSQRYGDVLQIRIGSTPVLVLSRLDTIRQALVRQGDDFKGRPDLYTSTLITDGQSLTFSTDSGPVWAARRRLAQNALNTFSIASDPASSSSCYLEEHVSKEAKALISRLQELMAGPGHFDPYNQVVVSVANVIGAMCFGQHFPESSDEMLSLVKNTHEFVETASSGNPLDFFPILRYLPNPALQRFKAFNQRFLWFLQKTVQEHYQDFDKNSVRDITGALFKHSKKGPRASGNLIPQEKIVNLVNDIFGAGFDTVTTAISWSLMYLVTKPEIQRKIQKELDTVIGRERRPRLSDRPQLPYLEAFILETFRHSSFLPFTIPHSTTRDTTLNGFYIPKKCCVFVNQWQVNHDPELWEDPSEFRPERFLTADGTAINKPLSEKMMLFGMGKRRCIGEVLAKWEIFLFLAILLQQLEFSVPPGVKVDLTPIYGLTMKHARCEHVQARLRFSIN
Outline: (§2)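 Each CYP isoform assayed separately at a single 3 µM compound concentration in duplicate, with at least one isoform-specific positive control inhibitor. Incubation 30 min at 37 °C; end-point measurement gives percent inhibition.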

CYP2C9 = CYP2C9 (Homo sapiens, UniProt P11712); assay: Inhibition of CYP2C9 at 3 uM after 30 mins; assay type: ADME; outline: as §2
Chain of CYP2C9 (P11712 whole entry): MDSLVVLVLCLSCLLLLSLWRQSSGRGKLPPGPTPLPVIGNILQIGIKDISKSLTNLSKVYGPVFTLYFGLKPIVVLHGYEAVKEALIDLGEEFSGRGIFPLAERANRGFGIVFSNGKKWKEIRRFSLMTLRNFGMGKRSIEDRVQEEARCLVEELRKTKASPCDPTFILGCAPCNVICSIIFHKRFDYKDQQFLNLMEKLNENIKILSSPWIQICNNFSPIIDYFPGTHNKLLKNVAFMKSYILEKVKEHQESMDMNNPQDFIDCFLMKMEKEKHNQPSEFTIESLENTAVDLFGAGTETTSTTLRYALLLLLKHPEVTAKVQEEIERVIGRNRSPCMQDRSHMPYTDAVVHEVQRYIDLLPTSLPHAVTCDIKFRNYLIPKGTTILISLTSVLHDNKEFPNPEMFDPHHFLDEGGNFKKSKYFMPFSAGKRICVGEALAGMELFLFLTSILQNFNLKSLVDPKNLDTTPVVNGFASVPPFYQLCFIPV

CYP2D6 = CYP2D6 (Homo sapiens, UniProt P10635); assay: Inhibition of CYP2D6 at 3 uM after 30 mins; assay type: ADME; outline: as §2
Chain of CYP2D6 (P10635 whole entry): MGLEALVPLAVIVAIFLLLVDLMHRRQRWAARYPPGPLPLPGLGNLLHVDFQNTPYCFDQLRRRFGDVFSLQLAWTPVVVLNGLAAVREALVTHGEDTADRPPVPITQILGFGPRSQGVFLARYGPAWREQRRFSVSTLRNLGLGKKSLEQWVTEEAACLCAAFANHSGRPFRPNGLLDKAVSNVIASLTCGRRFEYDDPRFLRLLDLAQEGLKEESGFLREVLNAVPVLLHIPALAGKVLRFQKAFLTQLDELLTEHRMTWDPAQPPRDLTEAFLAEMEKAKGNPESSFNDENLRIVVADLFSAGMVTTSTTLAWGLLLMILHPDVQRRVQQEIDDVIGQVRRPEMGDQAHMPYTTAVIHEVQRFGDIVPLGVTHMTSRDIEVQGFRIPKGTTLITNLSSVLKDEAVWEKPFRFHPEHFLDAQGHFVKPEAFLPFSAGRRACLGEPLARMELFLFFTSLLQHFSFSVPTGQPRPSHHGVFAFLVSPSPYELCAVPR

CYP3A4 = CYP3A4 (Homo sapiens, UniProt P08684); assay: Inhibition of CYP3A4 at 3 uM after 30 mins; assay type: ADME; outline: as §2
Chain of CYP3A4 (P08684 whole entry): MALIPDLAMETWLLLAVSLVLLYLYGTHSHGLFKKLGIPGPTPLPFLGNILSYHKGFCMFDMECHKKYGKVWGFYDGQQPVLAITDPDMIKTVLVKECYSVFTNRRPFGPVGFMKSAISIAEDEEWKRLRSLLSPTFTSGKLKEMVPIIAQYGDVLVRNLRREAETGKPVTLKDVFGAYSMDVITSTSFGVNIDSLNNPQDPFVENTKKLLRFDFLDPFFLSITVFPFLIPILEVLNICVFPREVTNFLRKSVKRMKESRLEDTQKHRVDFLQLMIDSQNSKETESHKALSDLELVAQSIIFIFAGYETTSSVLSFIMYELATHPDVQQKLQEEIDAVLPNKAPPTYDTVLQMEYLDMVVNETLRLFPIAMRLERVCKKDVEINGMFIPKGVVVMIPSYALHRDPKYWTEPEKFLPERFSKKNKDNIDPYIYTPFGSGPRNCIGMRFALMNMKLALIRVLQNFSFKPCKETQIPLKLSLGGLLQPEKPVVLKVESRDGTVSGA

hERG (KCNH2) = hERG (KCNH2) (Homo sapiens, UniProt Q12809); assay: Displacement of Cy3B-tagged N-desmethyl dofetilide from human ERG expressed in HEK cells at 10 uM after 120 mins; assay type: cell-based, HEK293; settings: HEK cells that express human ERG, probe Cy3B-tagged N-desmethyl dofetilide
Chain of hERG (KCNH2) (Q12809 whole entry): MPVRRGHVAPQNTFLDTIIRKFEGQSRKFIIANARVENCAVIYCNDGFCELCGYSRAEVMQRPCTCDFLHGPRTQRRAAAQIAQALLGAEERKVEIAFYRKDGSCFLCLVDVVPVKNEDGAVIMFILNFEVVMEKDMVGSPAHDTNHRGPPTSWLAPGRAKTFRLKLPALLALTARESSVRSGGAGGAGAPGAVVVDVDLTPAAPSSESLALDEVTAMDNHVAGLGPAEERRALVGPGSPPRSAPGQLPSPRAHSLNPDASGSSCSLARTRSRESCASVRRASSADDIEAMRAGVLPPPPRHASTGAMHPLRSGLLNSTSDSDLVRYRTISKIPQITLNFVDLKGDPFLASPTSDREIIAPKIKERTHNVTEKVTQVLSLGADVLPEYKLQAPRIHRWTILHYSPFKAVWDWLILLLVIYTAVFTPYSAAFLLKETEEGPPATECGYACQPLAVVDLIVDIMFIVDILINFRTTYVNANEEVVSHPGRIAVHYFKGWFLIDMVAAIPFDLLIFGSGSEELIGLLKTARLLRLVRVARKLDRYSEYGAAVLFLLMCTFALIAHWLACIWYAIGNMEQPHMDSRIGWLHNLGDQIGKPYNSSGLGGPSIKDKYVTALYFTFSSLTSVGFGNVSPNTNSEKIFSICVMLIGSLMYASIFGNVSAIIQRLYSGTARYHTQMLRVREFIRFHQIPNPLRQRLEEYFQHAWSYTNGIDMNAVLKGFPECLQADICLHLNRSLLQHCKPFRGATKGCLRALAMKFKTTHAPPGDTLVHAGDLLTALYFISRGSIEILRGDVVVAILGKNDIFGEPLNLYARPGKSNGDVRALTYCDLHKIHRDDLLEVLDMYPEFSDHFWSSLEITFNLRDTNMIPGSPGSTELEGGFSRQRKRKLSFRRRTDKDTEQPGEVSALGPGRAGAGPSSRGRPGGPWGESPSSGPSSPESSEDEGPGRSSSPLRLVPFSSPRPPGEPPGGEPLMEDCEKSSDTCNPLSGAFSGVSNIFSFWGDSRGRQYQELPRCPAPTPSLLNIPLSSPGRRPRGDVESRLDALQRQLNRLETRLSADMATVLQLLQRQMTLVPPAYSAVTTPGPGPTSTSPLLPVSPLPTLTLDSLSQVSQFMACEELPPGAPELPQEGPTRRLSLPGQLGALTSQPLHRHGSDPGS
Outline: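 Fluorescence polarization competition assay with HEK-hERG membrane homogenates and Cy3B-tagged N-desmethyl dofetilide tracer. Compound tested at a single 10 µM concentration, 120 min incubation, end-point read for percent inhibition.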

[6] = Effective half life in Sprague-Dawley rat at 2 mg/kg, iv and 5 mg/kg, po; assay type: ADME, organism-based; settings: in vivo
[7] = Clearance in Sprague-Dawley rat at 2 mg/kg, iv and 5 mg/kg, po; assay type: ADME, organism-based; settings: in vivo
[8] = Volume of distribution at steady state in Sprague-Dawley rat at 2 mg/kg, iv and 5 mg/kg, po; assay type: ADME, organism-based; settings: in vivo, read-out: Vdss
[9] = Selectivity for human P2Y12 receptor over P2Y13
[10] = Selectivity for human P2Y12 receptor over P2Y1
[11] = Oral bioavailability in Sprague-Dawley rat at 5 mg/kg; assay type: ADME, organism-based; settings: in vivo

T1 sequence (Q9H244 whole entry): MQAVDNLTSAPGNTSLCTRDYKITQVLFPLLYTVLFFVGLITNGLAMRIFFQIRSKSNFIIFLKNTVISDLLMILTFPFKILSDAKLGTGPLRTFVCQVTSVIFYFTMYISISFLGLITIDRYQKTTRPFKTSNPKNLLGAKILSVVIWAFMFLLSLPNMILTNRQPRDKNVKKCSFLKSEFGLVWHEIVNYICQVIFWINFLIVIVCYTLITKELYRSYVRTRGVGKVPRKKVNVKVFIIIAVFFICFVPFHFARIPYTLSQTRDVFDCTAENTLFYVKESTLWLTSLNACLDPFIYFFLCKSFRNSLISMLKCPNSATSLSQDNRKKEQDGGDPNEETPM

| Structure (SMILES) | Ki (P2Y purinoceptor 12 [1]) [nM] | Ratio IC50 (P2Y purinoceptor 12 [2]) | Ratio IC50 (P2Y purinoceptor 12 [3]) | Stability (Liver microsomes [4]) [%] | Stability (Liver microsomes [5]) [%] | inhibition at 0.5 h, 3 µM (CYP1A2) [%] | inhibition at 0.5 h, 3 µM (CYP2C9) [%] | inhibition at 0.5 h, 3 µM (CYP2D6) [%] | inhibition at 0.5 h, 3 µM (CYP3A4) [%] | inhibition at 2 h, 10 µM (hERG (KCNH2)) [%] | half-life [6] [min] | clearance [7] [mL/min/kg] | Vd [8] [L/kg] | fold change (FC) [9] | fold change (FC) [10] | bioavailability [11] [%] |
| --- | --- | --- | --- | --- | --- | --- | --- | --- | --- | --- | --- | --- | --- | --- | --- | --- |
| CCCCCOC(=O)N1CCN(C(=O)[C@H](CCC(=O)O)NC(=O)c2cc(N3CCC(C(N)=O)CC3)nc(-c3ccccc3)n2)CC1 | 2 | 0.1 | 0.7 | > 80 | > 80 | < 25 | < 25 | < 25 | < 25 | < 25 | 24 | 68 | 2.4 | > 340 | > 340 |  |
| CCCCCOC(=O)N1CCN(C(=O)[C@H](CCC(=O)O)NC(=O)c2cc(N3CCC(C(=O)N(CC)CC)CC3)nc(-c3ccccc3)n2)CC1 | 1.5 | 0.1 | 0.6 | > 80 | > 80 | < 25 | < 25 | < 25 | < 25 | < 25 | 24 | 6 | 0.21 | > 340 | > 340 | 38 |
| CCCCCOC(=O)N1CCN(C(=O)[C@H](CCC(=O)O)NC(=O)c2cc(N3CCC(C(=O)NCC)CC3)nc(-c3ccccc3)n2)CC1 | 0.6 | 0.2 | 1.5 | > 80 | > 80 | < 25 | < 25 | < 25 | < 25 | < 25 | 18 | 8 | 0.2 | > 340 | > 340 | 8 |
| CCCCCOC(=O)N1CCN(C(=O)[C@H](CCC(=O)O)NC(=O)c2cc(N3CCC(C(=O)N4CCCC4)CC3)nc(-c3ccccc3)n2)CC1 | 0.46 | 0.06 | 0.4 | > 80 | > 80 | < 25 | < 25 | < 25 | < 25 | < 25 | 48 | 2 | 0.2 | > 340 | > 340 | 13 |
| CCCCCOC(=O)N1CCN(C(=O)[C@H](CCC(=O)O)NC(=O)c2cc(N3CCC(COC)CC3)nc(-c3ccccc3)n2)CC1 | 8.4 | 0.4 | 2.8 | > 80 | > 80 | < 25 | < 25 | < 25 | < 25 | < 25 | 54 | 14 | 1.1 | > 340 | > 340 | 61 |
| CCCCCOC(=O)N1CCN(C(=O)[C@H](CCC(=O)O)NC(=O)c2nc(-c3ccccc3)cc(N3CCC(CN)CC3)n2)CC1 | 9.4 | 0.2 | 1.2 | > 80 | > 80 | < 25 | < 25 | < 25 | < 25 | < 25 | 12 | 16 | 0.28 | > 340 | > 340 | 1 |
| CCCCCOC(=O)N1CCN(C(=O)[C@H](CCC(=O)O)NC(=O)c2nc(-c3ccccc3)cc(N3CCC(COC)CC3)n2)CC1 | 12 | 1.4 | 9.5 | > 80 | > 80 | < 25 | < 25 | < 25 | < 25 | < 25 | 18 | 6 | 0.15 | > 340 | > 340 | 6 |
| CCCCCOC(=O)N1CCN(C(=O)[C@H](CCC(=O)O)NC(=O)c2cc(N3CCC(N4CCCC4)CC3)nc(-c3ccccc3)n2)CC1 | 1.5 | 0.1 | 0.4 | > 80 | > 80 | < 25 | < 25 | < 25 | < 25 | < 25 |  |  |  | > 340 | > 340 |  |
| CCCCCOC(=O)N1CCN(C(=O)[C@H](CCC(=O)O)NC(=O)c2cc(N3CCC(OCCO)CC3)nc(-c3ccccc3)n2)CC1 | 0.71 | 0.4 | 0.9 | > 80 | > 80 | < 25 | < 25 | < 25 | < 25 | < 25 | 30 | 18 | 0.8 | > 340 | > 340 |  |
